Experiments:
[1] = molecular target: T1, Neuronal acetylcholine receptor subunit alpha-7 (Rattus norvegicus, UniProt Q05941); test: Binding affinity in rat hippocampi against Nicotinic acetylcholine receptor alpha7; type: tissue-based, Hippocampus
Summary of the method: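 Incubated with 5 nM [¹²⁵I]α-bungarotoxin and 1 mg/mL BSA for 2 h at 21 °C. Collected on GF/C filters pretreated with 1% BSA/0.01% PEI. IC50 from six concentrations in triplicate.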

[2] = molecular target: Neuronal acetylcholine receptor; alpha4/beta2 (Rattus norvegicus, UniProt P09483+P12390); test: Binding affinity in rat forebrain against Nicotinic acetylcholine receptor alpha4-beta2
Summary of the method: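 Captured on GF/B filters treated with 0.01% PEI and counted by scintillation. Nonspecific binding taken with 100 µM carbachol. IC50 fitted from five concentrations run in triplicate.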

[3] = molecular target: T1, Neuronal acetylcholine receptor subunit alpha-7; test: Potency was determined by measuring current activation in Xenopus oocytes expressing rat alpha-7 nAChRs; type: cell-based, Oocyte
Summary of the method: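 Xenopus oocytes injected with cRNA for rat α7 nAChR and recorded 3-10 days after injection. Read-out is evoked current activation. Intrinsic activity scaled in each oocyte to the current elicited by 3 mM acetylcholine, set as 100%.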

T1 sequence (Q05941 whole entry): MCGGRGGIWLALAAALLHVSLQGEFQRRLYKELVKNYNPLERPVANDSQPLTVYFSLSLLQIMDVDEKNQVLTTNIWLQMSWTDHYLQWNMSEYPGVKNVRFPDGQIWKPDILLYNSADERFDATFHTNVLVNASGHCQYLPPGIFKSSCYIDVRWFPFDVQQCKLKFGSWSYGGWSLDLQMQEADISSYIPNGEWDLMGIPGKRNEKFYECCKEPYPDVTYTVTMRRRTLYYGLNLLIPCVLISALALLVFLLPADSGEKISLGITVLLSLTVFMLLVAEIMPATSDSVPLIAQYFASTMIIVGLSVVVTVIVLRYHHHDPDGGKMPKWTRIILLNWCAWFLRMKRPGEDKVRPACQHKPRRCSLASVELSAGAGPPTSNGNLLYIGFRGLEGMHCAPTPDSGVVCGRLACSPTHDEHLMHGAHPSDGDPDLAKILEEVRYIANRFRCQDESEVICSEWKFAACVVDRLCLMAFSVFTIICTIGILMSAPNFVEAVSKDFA
Chain of Neuronal acetylcholine receptor; alpha4/beta2 (P09483 whole entry): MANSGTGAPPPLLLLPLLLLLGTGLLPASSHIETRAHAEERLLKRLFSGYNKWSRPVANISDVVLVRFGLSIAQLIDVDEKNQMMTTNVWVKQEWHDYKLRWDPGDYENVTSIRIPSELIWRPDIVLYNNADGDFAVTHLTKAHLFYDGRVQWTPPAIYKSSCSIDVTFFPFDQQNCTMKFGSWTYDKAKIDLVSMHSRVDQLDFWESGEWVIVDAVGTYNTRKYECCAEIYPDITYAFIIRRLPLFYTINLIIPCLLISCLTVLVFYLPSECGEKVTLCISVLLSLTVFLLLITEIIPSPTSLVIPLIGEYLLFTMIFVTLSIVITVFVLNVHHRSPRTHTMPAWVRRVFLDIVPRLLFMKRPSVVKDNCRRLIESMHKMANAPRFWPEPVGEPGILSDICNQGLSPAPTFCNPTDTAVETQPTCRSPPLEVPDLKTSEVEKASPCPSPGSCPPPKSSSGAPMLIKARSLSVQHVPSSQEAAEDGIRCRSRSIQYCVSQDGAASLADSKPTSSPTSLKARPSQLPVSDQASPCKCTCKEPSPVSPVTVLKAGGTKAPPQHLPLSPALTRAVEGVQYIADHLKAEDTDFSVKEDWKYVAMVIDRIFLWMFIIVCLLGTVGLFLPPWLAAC
Chain of Neuronal acetylcholine receptor; alpha4/beta2 (P12390 whole entry): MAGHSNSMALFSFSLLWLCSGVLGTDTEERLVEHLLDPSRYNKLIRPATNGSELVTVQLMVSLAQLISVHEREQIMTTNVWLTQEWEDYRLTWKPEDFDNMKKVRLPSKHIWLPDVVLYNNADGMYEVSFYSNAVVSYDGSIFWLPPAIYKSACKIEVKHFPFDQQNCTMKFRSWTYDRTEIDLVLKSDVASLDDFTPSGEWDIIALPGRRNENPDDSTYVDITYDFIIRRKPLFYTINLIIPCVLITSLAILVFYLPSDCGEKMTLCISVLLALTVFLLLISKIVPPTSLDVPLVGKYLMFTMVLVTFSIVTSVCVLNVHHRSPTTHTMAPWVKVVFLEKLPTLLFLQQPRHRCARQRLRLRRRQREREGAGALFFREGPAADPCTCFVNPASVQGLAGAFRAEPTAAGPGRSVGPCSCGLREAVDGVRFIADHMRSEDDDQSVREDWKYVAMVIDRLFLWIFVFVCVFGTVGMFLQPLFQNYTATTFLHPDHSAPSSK

Row | SMILES | Ki [1] [µM] | Ki [2] [µM] | EC50 [3] [µM]
1 | CCN1CC2(CN3CCC2CC3)OC1=O (configuration not stated) | 0.69 | 0.17 | –
2 | CN1C(=O)NCC12CN1CCC2CC1 (configuration not stated) | > 13 | – | –
3 | O=C1NC2(CO1)CN1CCC2CC1 (configuration not stated) | > 4.3 | – | –
4 | O=C1CC2(CN1)CN1CCC2CC1 (configuration not stated) | 4 | – | –
5 | O=C1NCC2(CN3CCC2CC3)N1 (configuration not stated) | > 13 | – | –
6 | O=C1NCC2(CN3CCC2CC3)O1 (single isomer, unassigned; (-)) | – | – | 21000

From ChEMBL document CHEMBL1133089 (J Med Chem, 2000)
